Results: ChEMBL document CHEMBL6177921, “Enhancing the antimycobacterial efficacy of pyridine-4-carbohydrazide: linkage to additional antimicrobial agents via oxocarboxylic acids” (RSC Med Chem, 2025)
Converted amounts (≈) assume the structure as drawn.

Key:
Format in all cases: functional
Mycobacterium kansasii [1] = test: Antimycobacterial activity against multi-drug resistant Mycobacterium kansasii clinical isolate CNCTC 6509/96 assessed as bacterial growth inhibition incubated for 21 days by two-fold serial dilution method; details: CNCTC 6509/96, 504 h, time 21 day
Outline: (§1)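 M. kansasii clinical isolate 6509/96 (stock dilution 10−4) in Šula's semisynthetic liquid medium; two-fold serial dilutions 1000 to 1 μM, DMSO final 1.0% v/v; final load 1.5 × 10^5 CFU mL−1; MIC read visually as complete growth inhibition at 7, 14 and 21 days.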

[2] = test system: Mycobacterium tuberculosis; test: Antimycobacterial activity against multidrug sensitive Mycobacterium tuberculosis H37Rv CNCTC 331/88 assessed as bacterial growth inhibition incubated for 14 days by two-fold serial dilution method; details: H37Rv CNCTC 331/88, 336 h, time 14 day
Mycobacterium kansasii [3] = test: Antimycobacterial activity against INH/RIF/rifabutin/OFX/EMB Mycobacterium kansasii CNCTC 6509/96 clinical isolate assessed as bacterial growth inhibition incubated for 7 days by two-fold serial dilution method; details: CNCTC 6509/96, 168 h, time 7 day
Outline: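 Šula's liquid semisynthetic medium; M. kansasii clinical isolate 6509/96 used at stock dilution 10−4, final ~1.5 × 10^5 CFU mL−1. Two-fold dilutions ran 1000–1 μM with final DMSO 1.0% (v/v). MIC was read visually as complete growth inhibition after 7, 14 and 21 days.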

[4] = test system: Mycobacterium tuberculosis; test: Antimycobacterial activity against Mycobacterium tuberculosis H37Rv CNCTC 331/88 assessed as bacterial growth inhibition incubated for 21 days by two fold serial dilution method; details: H37Rv CNCTC 331/88, 504 h, time 21 day
Mycobacterium avium [5] = test: Antimycobacterial activity against INH/RIF/rifabutin/OFX/EMB resistant Mycobacterium avium CNCTC 330/88 assessed as bacterial growth inhibition incubated for 14 days by two-fold serial dilution method; details: CNCTC 330/88, 336 h, time 14 day
Outline: (§2)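 M. avium CNCTC 330/88 (stock suspension dilution 10−5) grown in Šula's semisynthetic liquid medium; two-fold serial dilutions 1000 to 1 μM from DMSO stocks (final DMSO 1.0% v/v); final load 1.5 × 10^5 CFU mL−1; MIC read visually as lowest concentration giving complete growth inhibition after 14 and 21 days.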

Mycobacterium avium [6] = test: Antimycobacterial activity against INH/RIF/rifabutin/OFX/EMB resistant Mycobacterium avium CNCTC 330/88 assessed as bacterial growth inhibition incubated for 21 days by two-fold serial dilution method; details: CNCTC 330/88, 504 h, time 21 day; outline: as §2
Mycobacterium kansasii [7] = test: Antimycobacterial activity against multi-drug resistant Mycobacterium kansasii CNCTC 6509/96 clinical isolate assessed as bacterial growth inhibition incubated for 14 days by two-fold serial dilution method; details: CNCTC 6509/96, 336 h, time 14 day; outline: as §1
Pichia kudriavzevii [8] = test: Antifungal activity against Candida krusei CCM 8271 measured after 24 to 48 hrs by microdilution broth method; details: time 24-48 hrs
Outline: (§3)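 Yeast broth microdilution per EUCAST, slightly modified. Medium was RPMI-1640 with 2% glucose, MOPS-buffered to pH 7.0. Compounds were tested at 0.98–500 μM with final DMSO ≤1.0% (v/v). Inoculum came from 18–24 h cultures, final ~1–5 × 10^5 CFU mL−1. Plates were incubated statically, dark and humidified, at 35 ± 2 °C. MIC was read visually at 24 and 48 h (no visible growth).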

Candida albicans [9] = test: Antifungal activity against Candida albicans ATCC 24443 measured after 24 to 48 hrs by microdilution broth method; details: time 24-48 hrs; outline: as §3
[10] = test system: Trichophyton interdigitale; test: Antifungal activity against Trichophyton interdigitale CCM 8377 measured after 24 to 48 hrs by microdilution broth method; details: time 24-48 hrs
Lichtheimia corymbifera = test: Antifungal activity against Lichtheimia corymbifera CCM 8077 measured after 24 to 48 hrs by microdilution broth method; details: time 24-48 hrs
Outline: (§4)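 Filamentous fungi tested by broth microdilution per EUCAST with minor changes. Compounds were tested at 0.98–500 μM with final DMSO ≤1.0% (v/v). Plates were incubated statically, dark and humidified, at 35 ± 2 °C for 24 and 48 h. MIC was the lowest concentration showing no visible growth.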

Candida parapsilosis [11] = test: Antifungal activity against Candida parapsilosis CCM 8260 measured after 24 to 48 hrs by microdilution broth method; details: Lodderomyces parapsilosis, time 24-48 hrs; outline: as §3
[12] = test system: Trichophyton interdigitale; test: Antifungal activity against Trichophyton interdigitale ATCC 9533 measured after 24 to 48 hrs by microdilution broth method; details: time 24-48 hrs
Candida albicans [13] = test: Antifungal activity against Candida albicans CCM 8320 measured after 24 to 48 hrs by microdilution broth method; details: time 24-48 hrs; outline: as §3
Candida parapsilosis [14] = test: Antifungal activity against Candida parapsilosis ATCC 22019 measured after 24 to 48 hrs by microdilution broth method; details: Lodderomyces parapsilosis, time 24-48 hrs; outline: as §3
Aspergillus fumigatus = test: Antifungal activity against Aspergillus fumigatus ATCC 204305 measured after 24 to 48 hrs by microdilution broth method; details: time 24-48 hrs; outline: as §4
Aspergillus flavus = test: Antifungal activity against Aspergillus flavus CCM 8363 measured after 24 to 48 hrs by microdilution broth method; details: time 24-48 hrs; outline: as §4
Candida tropicalis [15] = test: Antifungal activity against Candida tropicalis CCM 8264 measured after 24 to 48 hrs by microdilution broth method; details: time 24-48 hrs; outline: as §3
Candida tropicalis [16] = test: Antifungal activity against Candida tropicalis ATCC 750 measured after 24 to 48 hrs by microdilution broth method; details: time 24-48 hrs; outline: as §3
Pichia kudriavzevii [17] = test: Antifungal activity against Candida krusei ATCC 6258 measured after 24 to 48 hrs by microdilution broth method; details: time 24-48 hrs; outline: as §3

Compound	MIC (Mycobacterium kansasii [1])	MIC [2]	MIC (Mycobacterium kansasii [3])	MIC [4]	MIC (Mycobacterium avium [5])	MIC (Mycobacterium avium [6])	MIC (Mycobacterium kansasii [7])	MIC (Pichia kudriavzevii [8])	MIC (Candida albicans [9])	MIC [10]	MIC (Lichtheimia corymbifera)	MIC (Candida parapsilosis [11])	MIC [12]	MIC (Candida albicans [13])	MIC (Candida parapsilosis [14])	MIC (Aspergillus fumigatus)	MIC (Aspergillus flavus)	MIC (Candida tropicalis [15])	MIC (Candida tropicalis [16])	MIC (Pichia kudriavzevii [17])
Nc1ccc(S(=O)(=O)Nc2ccc(-c3ccccc3)cc2)cc1	500 µM (≈ 162 µg/mL)	500 µM (≈ 162 µg/mL)	250 µM (≈ 81.1 µg/mL)	500 µM (≈ 162 µg/mL)	≥ 1000 µM	≥ 1000 µM	250 µM (≈ 81.1 µg/mL)	–	–	–	–	–	–	–	–	–	–	–	–	–
O=C(/C=N/NC(=O)c1ccncc1)Nc1ccc(S(=O)(=O)Nc2ncccn2)cc1	16 µM (≈ 6.81 µg/mL)	1 µM (≈ 0.425 µg/mL)	8 µM (≈ 3.4 µg/mL)	2 µM (≈ 0.851 µg/mL)	500 µM (≈ 213 µg/mL)	500 µM (≈ 213 µg/mL)	16 µM (≈ 6.81 µg/mL)	–	–	–	–	–	–	–	–	–	–	–	–	–
COc1ccc(NS(=O)(=O)c2ccc(NC(=O)/C(C)=N/NC(=O)c3ccncc3)cc2)nn1	32 µM (≈ 15 µg/mL)	1 µM (≈ 0.469 µg/mL)	32 µM (≈ 15 µg/mL)	1 µM (≈ 0.469 µg/mL)	≥ 1000 µM	≥ 1000 µM	32 µM (≈ 15 µg/mL)	> 500 µM	> 500 µM	> 500 µM	> 500 µM	> 500 µM	> 500 µM	> 500 µM	> 500 µM	> 500 µM	> 500 µM	> 500 µM	> 500 µM	> 500 µM
C/C(=N\NC(=O)c1ccncc1)C(=O)Nc1ccc(S(=O)(=O)Nc2cc(C)on2)cc1	32 µM (≈ 14.2 µg/mL)	0.5 µM (≈ 0.221 µg/mL)	16 µM (≈ 7.08 µg/mL)	1 µM (≈ 0.442 µg/mL)	1000 µM (≈ 442 µg/mL)	≥ 1000 µM	32 µM (≈ 14.2 µg/mL)	> 500 µM	> 500 µM	> 500 µM	> 500 µM	> 500 µM	> 500 µM	> 500 µM	> 500 µM	> 500 µM	> 500 µM	> 500 µM	> 500 µM	> 500 µM
Nc1ccc(S(=O)(=O)Nc2ccc(Oc3ccccc3)cc2)cc1	500 µM (≈ 170 µg/mL)	500 µM (≈ 170 µg/mL)	250 µM (≈ 85.1 µg/mL)	500 µM (≈ 170 µg/mL)	1000 µM (≈ 340 µg/mL)	1000 µM (≈ 340 µg/mL)	500 µM (≈ 170 µg/mL)	–	–	–	–	–	–	–	–	–	–	–	–	–
Cc1cc(C)nc(NS(=O)(=O)c2ccc(NC(=O)/C=N/NC(=O)c3ccncc3)cc2)n1	16 µM (≈ 7.26 µg/mL)	1 µM (≈ 0.453 µg/mL)	8 µM (≈ 3.63 µg/mL)	2 µM (≈ 0.907 µg/mL)	1000 µM (≈ 453 µg/mL)	≥ 1000 µM	16 µM (≈ 7.26 µg/mL)	–	–	–	–	–	–	–	–	–	–	–	–	–
COC(=O)c1ccc(NS(=O)(=O)c2ccc(N)cc2)cc1O	> 1000 µM	250 µM (≈ 80.6 µg/mL)	1000 µM (≈ 322 µg/mL)	250 µM (≈ 80.6 µg/mL)	> 1000 µM	> 1000 µM	> 1000 µM	–	–	–	–	–	–	–	–	–	–	–	–	–
O=C(/C=N/NC(=O)c1ccncc1)NNC(=O)c1ccncc1	16 µM (≈ 5 µg/mL)	1 µM (≈ 0.312 µg/mL)	8 µM (≈ 2.5 µg/mL)	2 µM (≈ 0.625 µg/mL)	1000 µM (≈ 312 µg/mL)	> 1000 µM	16 µM (≈ 5 µg/mL)	–	–	–	–	–	–	–	–	–	–	–	–	–
NS(=O)(=O)c1ccc(NC(=O)/C=N/NC(=O)c2ccncc2)cc1	32 µM (≈ 11.1 µg/mL)	1 µM (≈ 0.347 µg/mL)	16 µM (≈ 5.56 µg/mL)	2 µM (≈ 0.695 µg/mL)	1000 µM (≈ 347 µg/mL)	≥ 1000 µM	32 µM (≈ 11.1 µg/mL)	–	–	–	–	–	–	–	–	–	–	–	–	–
Nc1ccc(S(=O)(=O)Nc2ccc(Oc3ccc(Cl)cc3)cc2)cc1	500 µM (≈ 187 µg/mL)	250 µM (≈ 93.7 µg/mL)	250 µM (≈ 93.7 µg/mL)	500 µM (≈ 187 µg/mL)	1000 µM (≈ 375 µg/mL)	1000 µM (≈ 375 µg/mL)	500 µM (≈ 187 µg/mL)	–	–	–	–	–	–	–	–	–	–	–	–	–
